From ChEMBL document CHEMBL1909505, “Leonurine-cysteine analog conjugates as a new class of multifunctional anti-myocardial ischemia agent” (Eur J Med Chem, 2011)
Activity calls are given as the source filed them. The calls are words filed in the database; no cut-off is given here.

Assays:
Rattus norvegicus [1] = species on record: Rattus norvegicus; assay: Cardioprotective activity against hypoxia-induced Sprague-Dawley NRVM damage assessed as increased cell viability at 0.1 uM treated 12 hrs before hypoxia challenge measured after 5 hrs by MTT assay; format: functional
Procedure, shortened: (§1)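 Myocytes seeded at 1×10^5 cells/mL and cultured 72 h at 37 °C in 5% CO2, pretreated 12 h, then exposed to hypoxic solution. MTT added for 4 h, formazan dissolved in DMSO, absorbance read at 570 nm. Viability given as percent of normoxic control, taken as 100%.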

[2] = Cardioprotective activity against hypoxia-induced Sprague-Dawley NRVM damage assessed as inhibition of LDH release at 0.1 uM treated 12 hrs before hypoxia challenge measured after 5 hrs; format: functional; conditions: Rattus norvegicus
[3] = Cardioprotective activity against hypoxia-induced Sprague-Dawley NRVM damage assessed as increase in hydrogen sulfide level at 0.1 uM treated 12 hrs before hypoxia challenge measured after 5 hrs; format: functional; conditions: Rattus norvegicus
Rattus norvegicus [4] = species on record: Rattus norvegicus; assay: Cardioprotective activity against hypoxia-induced Sprague-Dawley NRVM damage assessed as increased cell viability at 0.1 umol/L treated 12 hrs before hypoxia challenge measured after 5 hrs by MTT assay; format: functional; procedure, shortened: as §1
[5] = Cardioprotective activity against hypoxia-induced Sprague-Dawley NRVM damage assessed as inhibition of LDH release treated 12 hrs before hypoxia challenge measured after 5 hrs; format: functional; conditions: Rattus norvegicus
[6] = Cardioprotective activity against hypoxia-induced Sprague-Dawley NRVM damage assessed as increase in hydrogen sulfide level treated 12 hrs before hypoxia challenge measured after 5 hrs; format: functional; conditions: Rattus norvegicus
Procedure, shortened: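 H2S in culture medium: 0.5 mL supernatant mixed with 0.25 mL 1% zinc acetate, then 0.25 mL 10% TCA to remove protein, centrifuged 12,000 g for 10 min at 4 °C. Absorbance read at 670 nm in duplicate against a same-day NaHS calibration curve. Cells pretreated 12 h before hypoxia; three or six samples.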

[7] = Cardioprotective activity against hypoxia-induced Sprague-Dawley NRVM damage assessed as decrease in ROS level treated 12 hrs before hypoxia challenge measured after 5 hrs […]; format: functional; conditions: Rattus norvegicus
Procedure, shortened: (§2)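 Kit assays per the manufacturer for ROS level and catalase activity in hypoxic myocytes pretreated 12 h. Means ± S.E.M. from three samples; t-test versus the model group.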

Rattus norvegicus [8] = species on record: Rattus norvegicus; assay: Cardioprotective activity against hypoxia-induced Sprague-Dawley NRVM damage assessed as decrease in MDA level treated 12 hrs before hypoxia challenge measured after 5 hrs […]; format: functional
[9] = Cardioprotective activity against hypoxia-induced Sprague-Dawley NRVM damage assessed as increase in SOD activity treated 12 hrs before hypoxia challenge measured after 5 hrs […]; format: functional; conditions: Rattus norvegicus
[10] = Cardioprotective activity against hypoxia-induced Sprague-Dawley NRVM damage assessed as increase in CAT activity treated 12 hrs before hypoxia challenge measured after 5 hrs […]; format: functional; conditions: Rattus norvegicus; procedure, shortened: as §2
[11] = Antiapoptotic activity against hypoxia-induced Sprague-Dawley NRVM assessed as decrease in nuclei-shrunk treated 12 hrs before hypoxia challenge measured after 5 hrs using Hoechst 33258 staining-based by fluorescence microscopy; format: functional; conditions: Rattus norvegicus
Procedure, shortened: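 After 12 h pretreatment and hypoxia, myocytes were stained with Hoechst 33258 and photographed under fluorescence (×400). Each image is representative of three independent observations.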

[12] = Antiapoptotic activity against hypoxia-induced Sprague-Dawley NRVM assessed as decrease in nuclear condensation treated 12 hrs before hypoxia challenge measured after 5 hrs by transmission electron microscopy; format: functional; conditions: Rattus norvegicus
Procedure, shortened: (§3)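 Neonatal rat ventricular myocytes cultured 72 h (DMEM, 10% FBS, 5-bromodeoxyuridine), pretreated 12 h, then put in hypoxic solution. Cells fixed 2 h in 2.5% glutaraldehyde in PBS, post-fixed 1 h in 1% osmium tetroxide, dehydrated through graded ethanol, embedded in Epon 812, and examined by transmission electron microscopy (×11000). Compared with normoxic and hypoxic untreated groups.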

[13] = Antiapoptotic activity against hypoxia-induced Sprague-Dawley NRVM assessed as decrease in nucleus aggregation treated 12 hrs before hypoxia challenge measured after 5 hrs by transmission electron microscopy; format: functional; conditions: Rattus norvegicus; procedure, shortened: as §3
[14] = Antiapoptotic activity against hypoxia-induced Sprague-Dawley NRVM assessed as increase in myofilaments integrity preservation treated 12 hrs before hypoxia challenge measured after 5 hrs by transmission electron microscopy; format: functional; conditions: Rattus norvegicus; procedure, shortened: as §3
[15] = Antiapoptotic activity against hypoxia-induced Sprague-Dawley NRVM assessed as appearance of distinct sarcomeres treated 12 hrs before hypoxia challenge measured after 5 hrs by transmission electron microscopy; format: functional; conditions: Rattus norvegicus; procedure, shortened: as §3
[16] = Antiapoptotic activity against hypoxia-induced Sprague-Dawley NRVM assessed as decrease in apoptotic cells treated 12 hrs before hypoxia challenge measured after 5 hrs by AnnexinV-FITC/PI staining-based flow cytometric analysis; format: functional, cell-based; conditions: Rattus norvegicus
Procedure, shortened: (§4)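 Cardiomyocytes pretreated 12 h before hypoxia. Annexin V-FITC/PI staining done with a kit per the manufacturer, then read by flow cytometry to separate apoptotic from necrotic cells. Means ± S.E.M. from three samples; two-tailed Student's t-test versus the model group.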

[17] = Antiapoptotic activity against hypoxia-induced Sprague-Dawley NRVM assessed as inhibition of cell necrosis treated 12 hrs before hypoxia challenge measured after 5 hrs by AnnexinV-FITC/PI staining-based flow cytometric analysis; format: functional; conditions: Rattus norvegicus; procedure, shortened: as §4
[18] = Antiapoptotic activity against hypoxia-induced Sprague-Dawley NRVM assessed as increase in bcl-2 expression treated 12 hrs before hypoxia challenge measured after 5 hrs by RT-PCR analysis relative to control; format: functional; conditions: Rattus norvegicus
[19] = Antiapoptotic activity against hypoxia-induced Sprague-Dawley NRVM assessed as decrease in bax expression treated 12 hrs before hypoxia challenge measured after 5 hrs by RT-PCR analysis relative to control; format: functional; conditions: Rattus norvegicus
[20] = Antiapoptotic activity against hypoxia-induced Sprague-Dawley NRVM assessed as increase in Bcl2 to Bax mRNA expression ratio treated 12 hrs before hypoxia challenge measured after 5 hrs by RT-PCR analysis relative to control; format: functional; conditions: Rattus norvegicus
[21] = Down regulation of caspase-3 expression in hypoxia-induced Sprague-Dawley NRVM treated 12 hrs before hypoxia challenge measured after 5 hrs by RT-PCR down analysis relative to control; format: functional; conditions: Rattus norvegicus
[22] = Antiapoptotic activity against hypoxia-induced Sprague-Dawley NRVM assessed as decrease in cleaved-caspase-3 to procaspase-3 ratio treated 12 hrs before hypoxia challenge measured after 5 hrs by Western blot analysis relative to control; conditions: Rattus norvegicus

SMILES	Activity (Rattus norvegicus [1])	inhibition [2]	Activity [3]	Activity (Rattus norvegicus [4])	inhibition [5]	Activity [6]	other results
C#CCSC[C@H](N)C(=O)O	Active	Active	Active				
COc1cc(C(=O)OCCCCNC(=N)N)cc(OC)c1O	Active	Active	Active				
COc1cc(C(=O)OCCCCNC(=N)N)cc(OC)c1OC(=O)CCSSCCC(=O)Oc1c(OC)cc(C(=O)OCCCCNC(=N)N)cc1OC				Active	Active	inactive	
C#CCSC[C@H](N)C(=O)Oc1c(OC)cc(C(=O)OCCCCNC(=N)N)cc1OC	Active	Active	Active	Active	Active	Active	Activity [7]: Active; Activity (Rattus norvegicus [8]): Active; Activity [9]: Active; Activity [10]: Active; Activity [11]: Active; Activity [12]: Active; Activity [13]: Active; Activity [14]: Active; Activity [15]: Active; Activity [16]: Active; inhibition [17]: inactive; fold change (FC) [18]: 0.98; fold change (FC) [19]: 0.89; fold change (FC) [20]: 1.22; Activity [21]: Active; Activity [22]: Active
C=CCSC[C@H](N)C(=O)Oc1c(OC)cc(C(=O)OCCCCNC(=N)N)cc1OC				Active	Active	Active	
